# Test results as given in ChEMBL document CHEMBL1157589, “Antifungal 3,5-disubstituted furanones: From 5-acyloxymethyl to 5-alkylidene derivatives” (Bioorg Med Chem, 2010).
# Activity calls are given as the source filed them. No cut-off for these calls is given here.
# Legend:
# CCRF-CEM [1] = assay: Cytostatic activity against human CCRF-CEM cells after 72 hrs by XTT assay; type: functional, cell-based; conditions: Homo sapiens, CCRF-CEM, 72 h; read-out: IC50
# Outline: (§1)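 Leukemia cells (L1210 ATCC CCL 219, CCRF-CEM ATCC CCL 119, HL-60 ATCC CCL 240) grown in 24-well plates in RPMI 1640 with fetal calf serum. Growth assessed 72 h after drug addition. Viability measured by XTT spectrophotometric assay; potency given as IC50.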
# Candida parapsilosis [2] = assay: Antifungal activity against Candida parapsilosis ATCC 22019 after 24 hrs by microdilution method; type: functional; conditions: Lodderomyces parapsilosis, ATCC 22019, 24 h
# Outline: (§2)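 Yeasts held on Sabouraud dextrose agar. MIC by NCCLS M27-A broth microdilution in RPMI 1640 with L-glutamine, buffered with 0.165 M MOPS to pH 7.0. Compounds in DMSO (≤2% final), twofold dilutions 500–0.48. Final inoculum 5 × 10³ ± 0.2 cfu mL⁻¹. Incubated at 35 °C; absorbance at 540 nm read at 24 and 48 h. MIC is 80% growth inhibition versus control; run twice in duplicate.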
# Candida albicans [3] = assay: Antifungal activity against Candida albicans ATCC 90028 after 24 hrs by microdilution method; type: functional; conditions: ATCC 90028, 24 h; outline: as §2
# Candida tropicalis [4] = assay: Antifungal activity against Candida tropicalis 156 after 48 hrs by microdilution method; type: functional; conditions: Candida tropicalis, 156, 48 h; outline: as §2
# [5] = system: Trichophyton mentagrophytes; assay: Antifungal activity against Trichophyton mentagrophytes 445 after 120 hrs by microdilution method; type: functional; conditions: Trichophyton mentagrophytes, 445, 120 h
# Outline: (§3)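 Dermatophyte held on Sabouraud dextrose agar. M27-A microdilution in MOPS-buffered (0.165 M, pH 7.0) RPMI 1640 with L-glutamine. DMSO ≤2% final; twofold dilutions 500–0.48. Inoculum 5 × 10³ ± 0.2 cfu mL⁻¹ final. Incubated at 35 °C; MIC read visually at 72 and 120 h as 80% inhibition of control growth; determined twice in duplicate.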
# CCRF-CEM [6] = assay: Induction of apoptosis in human CCRF-CEM cells assessed as loss of cellular […] membrane integrity at 2.5 umol/L after 72 hrs by annexin-V FITC staining-based flow cytometry; type: functional, cell-based
# Outline: (§4)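 CCRF-CEM cells grown with compound at 2.5 µmol/L alongside untreated controls. Apoptotic and necrotic populations detected by flow cytometry using an Annexin V-FITC apoptosis kit, following the manufacturer's protocol.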
# Candida albicans [7] = assay: Antifungal activity against Candida albicans ATCC 44859 after 48 hrs by microdilution method; type: functional; conditions: ATCC 44859, 48 h; outline: as §2
# Lichtheimia corymbifera [8] = assay: Antifungal activity against Absidia corymbifera 272 after 24 hrs by microdilution method; type: functional; conditions: Lichtheimia corymbifera, 272, 24 h
# Outline: (§5)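 Filamentous strains held on Sabouraud dextrose agar. NCCLS M27-A broth microdilution in RPMI 1640 with L-glutamine and 0.165 M MOPS, pH 7.0. DMSO diluent ≤2% final; twofold dilutions 500–0.48. Inoculum 5 × 10³ ± 0.2 cfu mL⁻¹ final.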
# Trichosporon beigelii [9] = assay: Antifungal activity against Trichosporon beigelii 1188 after 24 hrs by microdilution method; type: functional; conditions: Trichosporon beigelii, 1188, 24 h; outline: as §2
# [10] = system: Trichophyton mentagrophytes; assay: Antifungal activity against Trichophyton mentagrophytes 445 after 72 hrs by microdilution method; type: functional; conditions: Trichophyton mentagrophytes, 445, 72 h; outline: as §3
# Pichia kudriavzevii [11] = assay: Antifungal activity against Candida krusei E28 after 24 hrs by microdilution method; type: functional; conditions: E28, 24 h; outline: as §2
# CCRF-CEM [12] = assay: Cell cycle arrest in human CCRF-CEM cells assessed as increase in accumulation at S phase at 2.5 umol/L after 72 hrs by FACS analysis; type: functional, cell-based
# Outline: (§6)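 CCRF-CEM cells cultured with compound at 2.5 µmol/L. At the 72 h growth endpoint, cells ethanol-fixed and stained with propidium iodide in RNase A-containing buffer. Cell-cycle distribution analysed by flow cytometry against untreated control cells.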
# Lichtheimia corymbifera [13] = assay: Antifungal activity against Absidia corymbifera 272 after 48 hrs by microdilution method; type: functional; conditions: Lichtheimia corymbifera, 272, 48 h; outline: as §5
# HeLa S3 = assay: Cytostatic activity against human HeLaS3 cells after 48 hrs by XTT assay; conditions: Homo sapiens, HeLa S3, 48 h; read-out: IC50
# Clavispora lusitaniae [14] = assay: Antifungal activity against Candida lusitaniae 2446/I after 24 hrs by microdilution method; type: functional; outline: as §2
# Nakaseomyces glabratus [15] = assay: Antifungal activity against Candida glabrata 20/I after 24 hrs by microdilution method; type: functional; outline: as §2
# Nakaseomyces glabratus [16] = assay: Antifungal activity against Candida glabrata 20/I after 48 hrs by microdilution method; type: functional; outline: as §2
# Pichia kudriavzevii [17] = assay: Antifungal activity against Candida krusei ATCC 6258 after 24 hrs by microdilution method; type: functional; conditions: ATCC 6258, 24 h; outline: as §2
# Candida tropicalis [18] = assay: Antifungal activity against Candida tropicalis 156 after 24 hrs by microdilution method; type: functional; conditions: Candida tropicalis, 156, 24 h; outline: as §2
# Aspergillus fumigatus [19] = assay: Antifungal activity against Aspergillus fumigatus 231 after 24 hrs by microdilution method; type: functional; conditions: Aspergillus fumigatus, 231, 24 h; outline: as §5
# Pichia kudriavzevii [20] = assay: Antifungal activity against Candida krusei ATCC 6258 after 48 hrs by microdilution method; type: functional; conditions: ATCC 6258, 48 h; outline: as §2
# CCRF-CEM [21] = assay: Induction of apoptosis in human CCRF-CEM cells assessed as necrotic cells at 2.5 umol/L after 72 hrs by annexin-V FITC staining-based flow cytometry; type: functional; outline: as §4
# CCRF-CEM [22] = assay: Induction of apoptosis in human CCRF-CEM cells assessed as loss of cellular plasma membrane integrity at 2.5 umol/L after 72 hrs by annexin-V FITC staining-based flow cytometry; type: functional, cell-based; outline: as §4
# Candida parapsilosis [23] = assay: Antifungal activity against Candida parapsilosis ATCC 22019 after 48 hrs by microdilution method; type: functional; conditions: Lodderomyces parapsilosis, ATCC 22019, 48 h; outline: as §2
# Trichosporon beigelii [24] = assay: Antifungal activity against Trichosporon beigelii 1188 after 48 hrs by microdilution method; type: functional; conditions: Trichosporon beigelii, 1188, 48 h; outline: as §2
# Aspergillus fumigatus [25] = assay: Antifungal activity against Aspergillus fumigatus 231 after 48 hrs by microdilution method; type: functional; conditions: Aspergillus fumigatus, 231, 48 h; outline: as §5
# CCRF-CEM [26] = assay: Cell cycle arrest in human CCRF-CEM cells assessed as decrease in accumulation at G2/M phase at 2.5 umol/L after 72 hrs by FACS analysis; type: functional, cell-based; outline: as §6
# L1210 = assay: Cytostatic activity against mouse L1210 cells after 72 hrs by XTT assay; type: functional, cell-based; conditions: Mus musculus, L1210, 72 h; read-out: IC50; outline: as §1
# Candida albicans [27] = assay: Antifungal activity against Candida albicans ATCC 44859 after 24 hrs by microdilution method; type: functional; conditions: ATCC 44859, 24 h; outline: as §2
# CCRF-CEM [28] = assay: Cell cycle arrest in human CCRF-CEM cells assessed as increase in accumulation at G1 phase at 2.5 umol/L after 72 hrs by FACS analysis; type: functional, cell-based; outline: as §6
# HL-60 = assay: Cytostatic activity against human HL60 cells after 72 hrs by XTT assay; type: functional, cell-based; conditions: Homo sapiens, HL-60, 72 h; read-out: IC50; outline: as §1
# Pichia kudriavzevii [29] = assay: Antifungal activity against Candida krusei E28 after 48 hrs by microdilution method; type: functional; conditions: E28, 48 h; outline: as §2
# Clavispora lusitaniae [30] = assay: Antifungal activity against Candida lusitaniae 2446/I after 48 hrs by microdilution method; type: functional; outline: as §2
# Candida albicans [31] = assay: Antifungal activity against Candida albicans ATCC 90028 after 48 hrs by microdilution method; type: functional; conditions: ATCC 90028, 48 h; outline: as §2
smiles,measurement,setting,value
C=C1C=C(c2ccc(Br)cc2)C(=O)O1,IC50,CCRF-CEM [1],2.52 µM
same,MIC80,Candida parapsilosis [2],7.81 µM
same,MIC80,Candida albicans [3],3.9 µM
same,MIC80,Candida tropicalis [4],15.6 µM
same,MIC80,[5],3.9 µM
same,Activity,CCRF-CEM [6],Active
same,MIC80,Candida albicans [7],1.95 µM
same,MIC80,Lichtheimia corymbifera [8],31.2 µM
same,MIC80,Trichosporon beigelii [9],3.9 µM
same,MIC80,[10],1.95 µM
same,MIC80,Pichia kudriavzevii [11],7.81 µM
same,Activity,CCRF-CEM [12],Active
same,MIC80,Lichtheimia corymbifera [13],125 µM
same,IC50,HeLa S3,2.09 µM
same,MIC80,Clavispora lusitaniae [14],7.81 µM
same,MIC80,Nakaseomyces glabratus [15],1.95 µM
same,MIC80,Nakaseomyces glabratus [16],1.95 µM
same,MIC80,Pichia kudriavzevii [17],7.81 µM
same,MIC80,Candida tropicalis [18],7.81 µM
same,MIC80,Aspergillus fumigatus [19],1.95 µM
same,MIC80,Pichia kudriavzevii [20],7.81 µM
same,Activity,CCRF-CEM [21],> 80%
same,Activity,CCRF-CEM [22],Active
same,MIC80,Candida parapsilosis [23],15.6 µM
same,MIC80,Trichosporon beigelii [24],15.6 µM
same,MIC80,Aspergillus fumigatus [25],7.81 µM
same,Activity,CCRF-CEM [26],Active
same,IC50,L1210,21 µM
same,MIC80,Candida albicans [27],0.49 µM
same,Activity,CCRF-CEM [28],Active
same,IC50,HL-60,18 µM
same,MIC80,Pichia kudriavzevii [29],7.81 µM
same,MIC80,Clavispora lusitaniae [30],15.6 µM
same,MIC80,Candida albicans [31],7.81 µM
